Reference: ChEMBL document CHEMBL1136930, “Doubly loaded cycloSaligenyl-pronucleotides - 5,5'-Bis-(cycloSaligenyl-2',3'-dideoxy-2',3'-didehydrothymidine monophosphates)” (J Med Chem, 2009)

Legend:
[1] = Chemical stability assessed as hydrolysis half life in aqueous phosphate buffer saline at pH 7.3 by HPLC analysis; type: physicochemical; conditions: for half-life: aqueous phosphate buffered saline; for t1/2: buffer
[2] = Chemical stability assessed as hydrolysis half life in aqueous phosphate buffer saline at pH 7.6 by HPLC analysis; type: physicochemical; conditions: for half-life: aqueous phosphate buffered saline; for t1/2: buffer
[3] = Chemical stability assessed as half life of hydrolysis in RPMI-1640 culture medium at pH 7.6 in presence 10% heat-inactivated fetal calf serum by HPLC analysis; type: physicochemical; conditions: cattle; for t1/2: serum
[4] = tested on: Human immunodeficiency virus 1; assay: Antiviral activity against HIV1 in wild type human CEM cells assessed as virus-induced cytopathic effect after 4 to 5 days by microscopy; type: functional, organism-based, CCRF-CEM
How it was run: (§1)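 50% effective concentration against HIV in wild-type or thymidine kinase-deficient CEM T-lymphocytes, reported as the mean of two to three independent experiments.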

[5] = tested on: Human immunodeficiency virus 2; assay: Antiviral activity against HIV2 in wild type human CEM cells assessed as virus-induced cytopathic effect after 4 to 5 days by microscopy; type: functional, organism-based, CCRF-CEM; how it was run: as §1
[6] = tested on: Human immunodeficiency virus 2; assay: Antiviral activity against HIV2 in thymidine kinase deficient human CEM cells assessed as virus-induced cytopathic effect after 4 to 5 days by microscopy; type: functional, organism-based, CCRF-CEM; how it was run: as §1
[7] = (§2) Cytostatic activity against wild type human CEM cells; type: cell-based, CCRF-CEM; conditions: wild type CEM (CCRF-CEM) cells
How it was run: (§3)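 50% cytostatic concentration measured in wild-type CEM T-lymphocyte cultures.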

[8] = Chemical stability assessed as hydrolysis half life by HPLC analysis; type: physicochemical
[9] = Ratio of hydrolysis half life in RPMI-1640 culture medium at pH 7.6 in presence 10% heat-inactivated fetal calf serum to hydrolysis half life in aqueous phosphate buffer saline at pH 7.6; type: ADME; conditions: cattle
[10] = tested on: CCRF-CEM; assay: as §2; type: cell-based; conditions: ccrf-cem; how it was run: as §3
[11] = Ratio of hydrolysis half life in aqueous phosphate buffer saline at pH 7.3 to hydrolysis half life in RPMI-1640 culture medium at pH 7.6 in presence 10% heat-inactivated fetal calf serum; type: ADME
[12] = Human immunodeficiency virus 1, CCRF-CEM
[13] = Human immunodeficiency virus 2, CCRF-CEM

With Cc1cc(-c2cc(C)c3c(c2)COP(=O)(OC[C@@H]2C=C[C@H](n4cc(C)c(=O)[nH]c4=O)O2)O3)cc2c1OP(=O)(OC[C@@H]1C=C[C@H](n3cc(C)c(=O)[nH]c3=O)O1)OC2 (some centres undefined) the half-life [1] was 2.2 h, the half-life [2] was 2.3 h and the half-life [3] was 2.3 h. For the same molecule, the EC50 [4, 12] was 0.4 µM, the EC50 [5, 13] was 0.83 µM and the EC50 [6, 13] was 0.85 µM. It also gave a CC50 [7] of 64 µM.
Cc1cn([C@H]2C=C[C@@H](COP3(=O)OCc4cc(-c5cc6c(c(C(C)(C)C)c5)OP(=O)(OC[C@@H]5C=C[C@H](n7cc(C)c(=O)[nH]c7=O)O5)OC6)cc(C(C)(C)C)c4O3)O2)c(=O)[nH]c1=O (single isomer, unassigned; form 3) gave a t1/2 [1] of 5.3 h, a t1/2 [2] of 4.4 h and a t1/2 [3] of 9.1 h. The EC50 ([4]; ccrf-cem) was 0.86 µM, the EC50 ([5]; ccrf-cem) was 2 µM and the EC50 ([6]; ccrf-cem) was 2.6 µM.
In the case of Cc1cc(-c2cc(C)c(O)c(CO)c2)cc(CO)c1O, the EC50 [4, 12] is reported as 20 µM, the EC50 [5, 13] is reported as over 50 µM and the EC50 [6, 13] is reported as over 50 µM. It also gave a CC50 [7] of 96 µM.
For Cc1cccc2c1OP(=O)(OC[C@@H]1C=C[C@H](n3cc(C)c(=O)[nH]c3=O)O1)OC2 (some centres undefined), the half-life [8] was 15 h.
In the case of Cc1cn([C@H]2C=C[C@@H](COP3(=O)OCc4cccc(-c5cccc6c5OP(=O)(OC[C@@H]5C=C[C@H](n7cc(C)c(=O)[nH]c7=O)O5)OC6)c4O3)O2)c(=O)[nH]c1=O (single isomer, unassigned; form 1), the t1/2 [1] is reported as 3.2 h.
Work on Cc1cn([C@H]2C=C[C@@H](COP3(=O)OCc4cc(-c5cc6c(c(C(C)(C)C)c5)OP(=O)(OC[C@@H]5C=C[C@H](n7cc(C)c(=O)[nH]c7=O)O5)OC6)cc(C(C)(C)C)c4O3)O2)c(=O)[nH]c1=O (some centres undefined) yielded a half-life [1] of 4.7 h, a half-life [2] of 4.1 h and a half-life [3] of 8.3 h. The Ratio [9] was 2, the EC50 [4, 12] was 0.88 µM and the EC50 [5, 13] was 1.3 µM. For the same molecule, the EC50 [6, 13] was 2.9 µM and the CC50 [7] was 20 µM.
For Cc1cn([C@H]2C=C[C@@H](COP3(=O)OCc4cccc(-c5cccc6c5OP(=O)(OC[C@@H]5C=C[C@H](n7cc(C)c(=O)[nH]c7=O)O5)OC6)c4O3)O2)c(=O)[nH]c1=O (some centres undefined), the t1/2 [1] was 8.2 h.
Cc1cn([C@H]2C=C[C@@H](COP3(=O)OCc4cc(-c5cc6c(c(C(C)(C)C)c5)OP(=O)(OC[C@@H]5C=C[C@H](n7cc(C)c(=O)[nH]c7=O)O5)OC6)cc(C(C)(C)C)c4O3)O2)c(=O)[nH]c1=O (single isomer, unassigned; form 1) gave a t1/2 [1] of 4.3 h, a t1/2 [2] of 3.9 h and a t1/2 [3] of 7.9 h. For the same molecule, the EC50 ([4]; ccrf-cem) was 0.81 µM, the EC50 ([5]; ccrf-cem) was 1.6 µM and the EC50 ([6]; ccrf-cem) was 2.8 µM. For the same molecule, the CC50 [10] was 18 µM.
For Cc1cn([C@H]2C=C[C@@H](COP3(=O)OCc4cc(-c5ccc6c(c5)COP(=O)(OC[C@@H]5C=C[C@H](n7cc(C)c(=O)[nH]c7=O)O5)O6)ccc4O3)O2)c(=O)[nH]c1=O (single isomer, unassigned; form 1), the t1/2 [1] was 1 h, the t1/2 [2] was 0.4 h and the t1/2 [3] was 0.6 h. It also gave an EC50 ([4]; ccrf-cem) of 0.46 µM, an EC50 ([5]; ccrf-cem) of 1.2 µM and an EC50 ([6]; ccrf-cem) of 4.4 µM. The CC50 [10] was 107 µM.
Work on Cc1cn([C@H]2C=C[C@@H](CO)O2)c(=O)[nH]c1=O [STAVUDINE] yielded an EC50 [4, 12] of 0.56 µM, an EC50 [5, 13] of 0.79 µM and an EC50 [6, 13] of 29 µM. It also gave a CC50 [7] of over 250 µM.
For Cc1cn([C@H]2C=C[C@@H](COP3(=O)OCc4cc(-c5ccc6c(c5)COP(=O)(OC[C@@H]5C=C[C@H](n7cc(C)c(=O)[nH]c7=O)O5)O6)ccc4O3)O2)c(=O)[nH]c1=O (some centres undefined), the t1/2 [1] was 1.7 h, the t1/2 [2] was 0.5 h and the t1/2 [3] was 0.8 h. For the same molecule, the Ratio [11] was 2, the EC50 [4, 12] was 0.51 µM and the EC50 [5, 13] was 0.62 µM. It also gave an EC50 ([6]; ccrf-cem) of 7.5 µM and a CC50 [7] of 115 µM.
In the case of Cc1cn([C@H]2C=C[C@@H](COP3(=O)OCc4cc(-c5ccc(O)c(CO)c5)ccc4O3)O2)c(=O)[nH]c1=O (some centres undefined), the half-life [1] is reported as 2.2 h, the half-life [2] is reported as 2 h and the half-life [3] is reported as 2.1 h. For the same molecule, the EC50 [4, 12] was 0.73 µM, the EC50 [5, 13] was 0.91 µM and the EC50 [6, 13] was 3.7 µM. The CC50 [7] was 82 µM.
Molecule Cc1cn([C@H]2C=C[C@@H](COP3(=O)OCc4cc(-c5ccc6c(c5)COP(=O)(OC[C@@H]5C=C[C@H](n7cc(C)c(=O)[nH]c7=O)O5)O6)ccc4O3)O2)c(=O)[nH]c1=O (single isomer, unassigned; form 2) has a t1/2 [1] of 3.3 h, a half-life [2] of 0.7 h and a half-life [3] of 1 h. It also gave an EC50 ([4]; ccrf-cem) of 0.47 µM, an EC50 ([6]; ccrf-cem) of 3.3 µM and a CC50 [10] of 78 µM.
With Cc1cn([C@H]2C=C[C@@H](COP3(=O)OCc4cc(-c5ccccc5)ccc4O3)O2)c(=O)[nH]c1=O (some centres undefined) the half-life [8] was 3.1 h.
Work on OCc1cc(-c2ccc(O)c(CO)c2)ccc1O yielded an EC50 [4, 12] of 99 µM, an EC50 [5, 13] of 117 µM and an EC50 [6, 13] of 18 µM. The CC50 [7] was over 250 µM.
CC(C)(C)c1cc(-c2cc(CO)c(O)c(C(C)(C)C)c2)cc(CO)c1O showed an EC50 [4, 12] of 7.9 µM, an EC50 [5, 13] of 7.9 µM and an EC50 [6, 13] of 6.9 µM. It also gave a CC50 [7] of 20 µM.
Cc1cn([C@H]2C=C[C@@H](COP3(=O)OCc4cc(-c5cc6c(c(C(C)(C)C)c5)OP(=O)(OC[C@@H]5C=C[C@H](n7cc(C)c(=O)[nH]c7=O)O5)OC6)cc(C(C)(C)C)c4O3)O2)c(=O)[nH]c1=O (single isomer, unassigned; form 2) showed a t1/2 [1] of 4.7 h, a t1/2 [2] of 4.1 h and a t1/2 [3] of 8 h. The EC50 ([4]; ccrf-cem) was 0.49 µM, the EC50 ([5]; ccrf-cem) was 1 µM and the EC50 ([6]; ccrf-cem) was 3.2 µM. For the same molecule, the CC50 [10] was 19 µM.
Work on Cc1cn([C@H]2C=C[C@@H](COP3(=O)OCc4cccc(-c5cccc6c5OP(=O)(OC[C@@H]5C=C[C@H](n7cc(C)c(=O)[nH]c7=O)O5)OC6)c4O3)O2)c(=O)[nH]c1=O (single isomer, unassigned; form 2) yielded a t1/2 [1] of 8.5 h.
